In ChEMBL document CHEMBL1140400, “Synthesis and anthelmintic properties of arylquinolines with activity against drug-resistant nematodes” (2005):

The compounds below were run on Haemonchus contortus (assay: Lethal dose against Haemonchus contortus CAVR (ivermectin resistant) using NemaTox assay).
Type: functional
Outline: (§1)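 Larval development assay in agar matrix: 80–100 nematode eggs per well with compound at twofold serial dilutions from 100 μg/mL downward; wells supplemented with nutrient medium, incubated at 26 °C until control larvae reached the L3 stage. Day 5 qualitative larval assessment; LD99 taken as lowest concentration inhibiting development in 99% of larvae present.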

**Q.** `COc1cc(OC)c2cc(Cl)ccc2n1` was tested. Which LD99 did it give?
**A.** The LD99 was 6.3 µg/mL.

**Q.** Which LD99 does the source give for `COc1cc(OC)c2cccc(-c3ccccc3)c2n1` here?
**A.** Its LD99 is 3.1 µg/mL.

**Q.** `COc1ccc(-c2cccc3c(OC)cc(OC)nc23)cc1` was tested. Which LD99 did it give?
**A.** The LD99 was 3.1 µg/mL.

**Q.** How did the LD99 turn out when `COc1ccc(-c2ccc3nc(OC)cc(OC)c3c2)cc1` was run?
**A.** Its LD99 is 1.6 µg/mL.

**Q.** With `COc1cc(OC)c2cc(-c3ccccc3)ccc2n1` as the compound, how does the LD99 read?
**A.** Its LD99 is 3.1 µg/mL.

**Q.** Which LD99 does the source give for `c1ccc([C@H]2CN3CCSC3=N2)cc1` [LEVAMISOLE] here?
**A.** The LD99 was 0.78 µg/mL.

**Q.** Which LD99 does the source give for `c1ccc2[nH]c(-c3cscn3)nc2c1` [THIABENDAZOLE] here?
**A.** The LD99 was 0.16 µg/mL.

These compounds were tested on Haemonchus contortus (assay: Lethal dose against Haemonchus contortus VSRG (benzimidazole resistant) using NemaTox assay).
Type: functional
Outline: as §1

**Q.** `COc1cc(OC)c2cc(Cl)ccc2n1` was tested. Which LD99 did it give?
**A.** The LD99 was 13 µg/mL.

**Q.** Which LD99 does the source give for `COc1cc(OC)c2cccc(-c3ccccc3)c2n1` here?
**A.** The LD99 was 4.4 µg/mL.

**Q.** For `COc1ccc(-c2cccc3c(OC)cc(OC)nc23)cc1`, which LD99 is on record?
**A.** Its LD99 is 6.3 µg/mL.

**Q.** Which LD99 does the source give for `COc1ccc(-c2ccc3nc(OC)cc(OC)c3c2)cc1` here?
**A.** The LD99 was 2.2 µg/mL.

**Q.** `COc1cc(OC)c2cc(-c3ccccc3)ccc2n1` was tested. Which LD99 did it give?
**A.** Its LD99 is 3.1 µg/mL.

**Q.** For `c1ccc([C@H]2CN3CCSC3=N2)cc1` [LEVAMISOLE], which LD99 is on record?
**A.** Its LD99 is 1.6 µg/mL.

**Q.** Which LD99 does the source give for `c1ccc2[nH]c(-c3cscn3)nc2c1` [THIABENDAZOLE] here?
**A.** The LD99 was 5 µg/mL.

What follows are compounds tested on Haemonchus contortus (assay: Lethal dose against Haemonchus contortus Lawes ( levamisole and benzimidazole resistant) using NemaTox assay).
Type: functional
Outline: as §1

**Q.** `COc1cc(OC)c2cc(Cl)ccc2n1` was tested. Which LD99 did it give?
**A.** Its LD99 is 8.8 µg/mL.

**Q.** `COc1cc(OC)c2cccc(-c3ccccc3)c2n1` was tested. Which LD99 did it give?
**A.** Its LD99 is 6.3 µg/mL.

**Q.** How did the LD99 turn out when `COc1ccc(-c2cccc3c(OC)cc(OC)nc23)cc1` was run?
**A.** The LD99 was 3.1 µg/mL.

**Q.** For `COc1ccc(-c2ccc3nc(OC)cc(OC)c3c2)cc1`, which LD99 is on record?
**A.** Its LD99 is 1.6 µg/mL.

**Q.** With `COc1cc(OC)c2cc(-c3ccccc3)ccc2n1` as the compound, how does the LD99 read?
**A.** Its LD99 is 3.1 µg/mL.

**Q.** For `c1ccc([C@H]2CN3CCSC3=N2)cc1` [LEVAMISOLE], which LD99 is on record?
**A.** The LD99 was >100 µg/mL.

**Q.** `c1ccc2[nH]c(-c3cscn3)nc2c1` [THIABENDAZOLE] was tested. Which LD99 did it give?
**A.** The LD99 was 5 µg/mL.

The compounds below were run on Haemonchus contortus (assay: Lethal dose against Haemonchus contortus using NemaTox assay).
Type: functional
Outline: as §1

**Q.** For `COc1cc(Cl)nc2ccccc12`, which LD99 is on record?
**A.** The LD99 was 25 µg/mL.

**Q.** For `COc1cc(OC)c2cc(Cl)ccc2n1`, which LD99 is on record?
**A.** Its LD99 is 12.5 µg/mL.

**Q.** Which LD99 does the source give for `COc1nc2ccccc2c(OC)c1-c1ccccc1` here?
**A.** Its LD99 is 25 µg/mL.

**Q.** How did the LD99 turn out when `COc1cc(OC)c2c(C)cc(C)cc2n1` was run?
**A.** The LD99 was 25 µg/mL.

**Q.** With `COc1cc(OC)c2cccc(-c3ccccc3)c2n1` as the compound, how does the LD99 read?
**A.** The LD99 was 12.5 µg/mL.

**Q.** For `COc1ccc(-c2cccc3c(OC)cc(OC)nc23)cc1`, which LD99 is on record?
**A.** The LD99 was 12.5 µg/mL.

**Q.** Which LD99 does the source give for `COc1ccc(-c2ccc3nc(OC)cc(OC)c3c2)cc1` here?
**A.** The LD99 was 3.1 µg/mL.

**Q.** How did the LD99 turn out when `COc1cc(OC)c2cc(-c3ccccc3)ccc2n1` was run?
**A.** Its LD99 is 3.1 µg/mL.

What follows are compounds tested on Teladorsagia circumcincta (assay: Lethal dose against Ostertagia circumcincta using NemaTox assay).
Type: functional
Outline: as §1

**Q.** With `COc1cc(OC)c2cc(Cl)ccc2n1` as the compound, how does the LD99 read?
**A.** Its LD99 is 13 µg/mL.

**Q.** For `COc1cc(OC)c2cccc(-c3ccccc3)c2n1`, which LD99 is on record?
**A.** The LD99 was 6.3 µg/mL.

**Q.** With `COc1ccc(-c2cccc3c(OC)cc(OC)nc23)cc1` as the compound, how does the LD99 read?
**A.** Its LD99 is 3.1 µg/mL.

**Q.** Which LD99 does the source give for `COc1ccc(-c2ccc3nc(OC)cc(OC)c3c2)cc1` here?
**A.** The LD99 was 3.1 µg/mL.

**Q.** With `COc1cc(OC)c2cc(-c3ccccc3)ccc2n1` as the compound, how does the LD99 read?
**A.** Its LD99 is 3.1 µg/mL.

What follows are compounds tested on Trichostrongylus colubriformis (assay: Lethal dose against Trichostrongylus colubriformis using NemaTox assay).
Type: functional
Outline: as §1

**Q.** With `COc1cc(OC)c2cc(Cl)ccc2n1` as the compound, how does the LD99 read?
**A.** The LD99 was 25 µg/mL.

**Q.** `COc1cc(OC)c2cccc(-c3ccccc3)c2n1` was tested. Which LD99 did it give?
**A.** The LD99 was 50 µg/mL.

**Q.** Which LD99 does the source give for `COc1ccc(-c2cccc3c(OC)cc(OC)nc23)cc1` here?
**A.** The LD99 was 6.3 µg/mL.

**Q.** How did the LD99 turn out when `COc1ccc(-c2ccc3nc(OC)cc(OC)c3c2)cc1` was run?
**A.** The LD99 was 3.1 µg/mL.

**Q.** With `COc1cc(OC)c2cc(-c3ccccc3)ccc2n1` as the compound, how does the LD99 read?
**A.** Its LD99 is 6.3 µg/mL.

What follows are compounds tested on Haemonchus contortus (assay: Lethal dose against Haemonchus contortus (susceptible) using NemaTox assay).
Type: functional
Outline: as §1

**Q.** How did the LD99 turn out when `COc1cc(OC)c2cc(Cl)ccc2n1` was run?
**A.** Its LD99 is 13 µg/mL.

**Q.** How did the LD99 turn out when `COc1cc(OC)c2cccc(-c3ccccc3)c2n1` was run?
**A.** The LD99 was 6.3 µg/mL.

**Q.** With `COc1ccc(-c2cccc3c(OC)cc(OC)nc23)cc1` as the compound, how does the LD99 read?
**A.** The LD99 was 6.3 µg/mL.

**Q.** Which LD99 does the source give for `COc1ccc(-c2ccc3nc(OC)cc(OC)c3c2)cc1` here?
**A.** Its LD99 is 3.1 µg/mL.

**Q.** How did the LD99 turn out when `COc1cc(OC)c2cc(-c3ccccc3)ccc2n1` was run?
**A.** The LD99 was 3.1 µg/mL.

**Q.** `c1ccc([C@H]2CN3CCSC3=N2)cc1` [LEVAMISOLE] was tested. Which LD99 did it give?
**A.** Its LD99 is 1.6 µg/mL.

**Q.** For `c1ccc2[nH]c(-c3cscn3)nc2c1` [THIABENDAZOLE], which LD99 is on record?
**A.** Its LD99 is 0.16 µg/mL.
